Test results as given in ChEMBL document CHEMBL1152281, “2-Alkylamino- and alkoxy-substituted 2-amino-1,3,4-oxadiazoles-O-Alkyl benzohydroxamate esters replacements retain the desired inhibition and selectivity against MEK (MAP ERK kinase)” (Bioorg Med Chem Lett, 2008).
Values after ≈ are worked out from the molar mass of the structure shown. Each block holds one molecule with its values, some of them ahead of it. Active and inactive are the calls of the source. No cut-off for these calls is given here.

Experiments:
[1] = Solubility in sodium phosphate buffer at pH 6.5 by HPLC
[2] = Metabolic stability in human liver microsomes assessed as half life
Colon 26 [3] = assay: Antitumor activity against mouse Colon 26 cells implanted in mouse assessed as <62 mg decrease in tumor mass at 100 mg/kg, po administered BID on day 9 to day 15; assay type: functional, organism-based; parameters: dose 100 mg/kg
Colon 26 [4] = assay: Antitumor activity against mouse Colon 26 cells implanted in mouse assessed as 50% decrease in tumor mass at 100 mg/kg, po administered BID on day 9 to day 15; assay type: functional, organism-based; parameters: dose 100 mg/kg
Colon 26 [5] = assay: Antitumor activity against mouse Colon 26 cells implanted in mouse at 100 mg/kg, po administered BID on day 9 to day 15; assay type: functional
Mus musculus [6] = assay: Toxicity in mouse Colon 26 cells implanted mouse assessed as body weight loss at 100 mg/kg, po administered BID on day 9 to day 15; assay type: organism-based; parameters: dose 100 mg/kg, route oral; conditions: in vivo
Method in brief: (§1)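 Mice bearing subcutaneous Colon 26 tumours were gavaged daily or BID on days 9–15 (3 per group). Toxicity was taken as maximum treatment-related weight loss, expressed as percent of mean group weight at initial treatment, with the day of maximum loss recorded; a net weight gain is noted as "+". Vehicle was 5% EtOH + 5% Tween 80 in saline.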

Mus musculus [7] = assay: Ex vivo inhibition of MEK in mouse Colon 26 cells implanted mouse assessed as suppression of ERK-phosphorylation at 100 mg/kg, po after 10 hrs by Western blot; assay type: functional, organism-based; parameters: dose 100 mg/kg
Method in brief: (§2)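 Mice bearing subcutaneous colon 26 tumours received a single oral dose. At each time point tumours were excised, and p-ERK levels were measured by Western blot against vehicle-treated controls.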

Mus musculus [8] = assay: Ex vivo inhibition of MEK in mouse Colon 26 cells implanted mouse assessed as suppression of ERK-phosphorylation at 12.5 mg/kg, po after 10 hrs by Western blot; assay type: functional, organism-based; parameters: dose 12.5 mg/kg; method in brief: as §2
Mus musculus [9] = assay: Toxicity in mouse Colon 26 cells implanted mouse assessed as body weight loss at 300 mg/kg, po administered on day 9 to day 15; assay type: organism-based; parameters: dose 300 mg/kg, route oral; conditions: in vivo; method in brief: as §1
Mus musculus [10] = assay: Toxicity in mouse Colon 26 cells implanted mouse assessed as body weight loss at 200 mg/kg, po administered on day 9 to day 15; assay type: organism-based; parameters: dose 200 mg/kg, route oral; conditions: in vivo; method in brief: as §1
Mus musculus [11] = assay: Toxicity in mouse Colon 26 cells implanted mouse assessed as increase in body weight at 100 mg/kg, po administered on day 9 to day 15; assay type: organism-based; parameters: dose 100 mg/kg, route oral; conditions: in vivo; method in brief: as §1
Mus musculus [12] = assay: Toxicity in mouse Colon 26 cells implanted mouse assessed as body weight loss at 150 mg/kg, po administered BID on day 9 to day 15; assay type: organism-based; parameters: dose 150 mg/kg, route oral; conditions: in vivo; method in brief: as §1
Mus musculus [13] = assay: Toxicity in mouse Colon 26 cells implanted mouse assessed as increase in body weight at 100 mg/kg, po administered BID on day 9 to day 15; assay type: organism-based; parameters: dose 100 mg/kg, route oral; conditions: in vivo; method in brief: as §1
Mus musculus [14] = assay: Toxicity in mouse Colon 26 cells implanted mouse assessed as increase in body weight at 50 mg/kg, po administered BID on day 9 to day 15; assay type: organism-based; parameters: dose 50 mg/kg, route oral; conditions: in vivo; method in brief: as §1
Colon 26 [15] = assay: Antitumor activity against mouse Colon 26 cells implanted in mouse assessed as <62 mg decrease in tumor mass at 300 mg/kg, po administered on day 9 to day 15; assay type: functional, organism-based; parameters: dose 300 mg/kg
Colon 26 [16] = assay: Antitumor activity against mouse Colon 26 cells implanted in mouse assessed as <62 mg decrease in tumor mass at 100 mg/kg, po administered on day 9 to day 15; assay type: functional, organism-based; parameters: dose 100 mg/kg
Colon 26 [17] = assay: Antitumor activity against mouse Colon 26 cells implanted in mouse assessed as <62 mg decrease in tumor mass at 50 mg/kg, po administered BID on day 9 to day 15; assay type: functional, organism-based; parameters: dose 50 mg/kg
Colon 26 [18] = assay: Antitumor activity against mouse Colon 26 cells implanted in mouse assessed as 50% decrease in tumor mass at 50 mg/kg, po administered BID on day 9 to day 15; assay type: functional, organism-based; parameters: dose 50 mg/kg
Colon 26 [19] = assay: Antitumor activity against mouse Colon 26 cells implanted in mouse at 300 mg/kg, po administered on day 9 to day 15; assay type: functional
Colon 26 [20] = assay: Antitumor activity against mouse Colon 26 cells implanted in mouse at 200 mg/kg, po administered on day 9 to day 15; assay type: functional
Colon 26 [21] = assay: Antitumor activity against mouse Colon 26 cells implanted in mouse at 100 mg/kg, po administered on day 9 to day 15; assay type: functional
Colon 26 [22] = assay: Antitumor activity against mouse Colon 26 cells implanted in mouse at 150 mg/kg, po administered BID on day 9 to day 15; assay type: functional
Colon 26 [23] = assay: Antitumor activity against mouse Colon 26 cells implanted in mouse at 50 mg/kg, po administered BID on day 9 to day 15; assay type: functional
Colon 26 [24] = assay: Antitumor activity against mouse Colon 26 cells implanted in mouse assessed as <62 mg decrease in tumor mass at 150 mg/kg, po administered BID on day 9 to day 15; assay type: functional, organism-based; parameters: dose 150 mg/kg

Structure (SMILES): CCN(CC)CCCNc1nnc(-c2ccc(F)c(F)c2Nc2ccc(I)cc2F)o1
solubility [1]: < 3 µg/mL
half-life [2]: 40 min

Structure (SMILES): Nc1nnc(-c2ccc(F)c(F)c2Nc2ccc(I)cc2F)o1
solubility [1]: < 3 µg/mL

Structure (SMILES): O=C(NOCC1CC1)c1ccc(F)c(F)c1Nc1ccc(I)cc1Cl [CI-1040]
half-life [2]: 8 min
Activity (Colon 26 [3]): inactive
Activity (Colon 26 [4]): inactive
LCK (Colon 26 [5]): 0.1
Activity (Mus musculus [6]): 4.8%

Structure (SMILES): Fc1cc(I)ccc1Nc1c(-c2nnc(NCCCN3CCOCC3)o2)ccc(F)c1F
solubility [1]: < 3 µg/mL
half-life [2]: 40 min

Structure (SMILES): CNCCNc1nnc(-c2ccc(F)c(F)c2Nc2ccc(I)cc2F)o1
solubility [1]: 6.7 µg/mL (≈ 13.7 µM)
half-life [2]: 40 min
Activity (Mus musculus [7]): Active
Activity (Mus musculus [8]): Active
Activity (Mus musculus [9]): 4.5%
Activity (Mus musculus [10]): 0.1%
Activity (Mus musculus [11]): Toxic
Activity (Mus musculus [12]): 4%
Activity (Mus musculus [13]): Toxic
Activity (Mus musculus [14]): Toxic
Activity (Colon 26 [15]): Active
Activity (Colon 26 [16]): inactive
Activity (Colon 26 [3]): Active
Activity (Colon 26 [17]): inactive
Activity (Colon 26 [18]): inactive
LCK (Colon 26 [19]): 0.3
LCK (Colon 26 [20]): 0.3
LCK (Colon 26 [21]): 0
LCK (Colon 26 [22]): 0.4
LCK (Colon 26 [5]): 0.2
LCK (Colon 26 [23]): 0.1
Activity (Colon 26 [24]): Active

Second part, the molecule after the results:

solubility [1]: < 3 µg/mL
half-life [2]: 40 min
Structure (SMILES): OCCCCNc1nnc(-c2ccc(F)c(F)c2Nc2ccc(I)cc2F)o1

solubility [1]: < 3 µg/mL
half-life [2]: 40 min
Structure (SMILES): OCCNc1nnc(-c2ccc(F)c(F)c2Nc2ccc(I)cc2F)o1

solubility [1]: < 3 µg/mL
half-life [2]: 40 min
Structure (SMILES): OCCCNc1nnc(-c2ccc(F)c(F)c2Nc2ccc(I)cc2F)o1

solubility [1]: < 3 µg/mL
half-life [2]: 40 min
Structure (SMILES): OCCCCCNc1nnc(-c2ccc(F)c(F)c2Nc2ccc(I)cc2F)o1

solubility [1]: < 3 µg/mL
half-life [2]: 40 min
Structure (SMILES): NCCNc1nnc(-c2ccc(F)c(F)c2Nc2ccc(I)cc2F)o1

solubility [1]: < 3 µg/mL
half-life [2]: 35 min
Structure (SMILES): COCCCNc1nnc(-c2ccc(F)c(F)c2Nc2ccc(I)cc2F)o1

solubility [1]: 5.4 µg/mL (≈ 11 µM)
half-life [2]: 40 min
Structure (SMILES): NCCCNc1nnc(-c2ccc(F)c(F)c2Nc2ccc(I)cc2F)o1
